The values below come from the M2OR odorant receptor database.

Molecules are shown by their SMILES.
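Also: active if original authors judged signal statistically different from baseline.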

In one experiment the target is T1, UniProt Q8VG53.
T1 sequence (whole entry): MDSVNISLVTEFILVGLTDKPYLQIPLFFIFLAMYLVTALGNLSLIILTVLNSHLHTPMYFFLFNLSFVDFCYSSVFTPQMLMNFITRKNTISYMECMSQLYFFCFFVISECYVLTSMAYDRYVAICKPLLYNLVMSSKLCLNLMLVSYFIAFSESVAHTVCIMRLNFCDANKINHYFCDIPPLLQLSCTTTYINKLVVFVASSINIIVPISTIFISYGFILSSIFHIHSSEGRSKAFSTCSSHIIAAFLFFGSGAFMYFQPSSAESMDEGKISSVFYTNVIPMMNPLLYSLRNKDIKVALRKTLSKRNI
The settings on record: stereoisomer not certain. In short, it runs like this: (§1)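 Transient luciferase assays in mammalian cell lines were common, though methods varied by source. The values come from published papers and their supplementary material, with extra details from the original authors when needed. Responsive refers to a measured signal the original authors judged statistically different from baseline, and non-responsive (inactive) to the remainder.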
For `CC(C=O)Cc1ccc2c(c1)OCO2` (stereo unspecified), the “odorant receptor agonist call” value was “inactive”.

For the compound `CCCCC(Br)C(=O)O` (stereo unspecified), the “odorant receptor agonist call” value was “inactive”.

Turning to `Oc1ccccc1Br`, the “odorant receptor agonist call” value is “inactive”.

With `C=CCOC(=O)Cc1ccccc1`, the “odorant receptor agonist call” value is “inactive”.

On to `CCCCCCC(Br)C(=O)O` (stereo unspecified), for which the “odorant receptor agonist call” value was “inactive”.

As for `C=C(C)C1CC=C(C=O)CC1` (stereo unspecified), the “odorant receptor agonist call” value was “inactive”.

On to `O=CC=Cc1ccccc1`, for which the “odorant receptor agonist call” value is “inactive”.

`Cc1ccc(OC(=O)Cc2ccccc2)cc1`: the “odorant receptor agonist call” value is “inactive”.

Consider `OCc1ccc2c(c1)OCO2`, for which the “odorant receptor agonist call” value is “inactive”.

Regarding `O=Cc1ccccc1`, the “odorant receptor agonist call” value was “inactive”.

On to `O=c1cc(O)c2ccccc2o1`, for which the “odorant receptor agonist call” value was “inactive”.

On to `CSSC`, for which the “odorant receptor agonist call” value was “inactive”.

`COc1ccc(C=O)cc1`: the “odorant receptor agonist call” value is “inactive”.

Regarding `O=Cc1ccc2c(c1)OCO2`, the “odorant receptor agonist call” value is “inactive”.

The target of a further experiment is T2, UniProt Q8VG64.
T2 sequence (whole entry): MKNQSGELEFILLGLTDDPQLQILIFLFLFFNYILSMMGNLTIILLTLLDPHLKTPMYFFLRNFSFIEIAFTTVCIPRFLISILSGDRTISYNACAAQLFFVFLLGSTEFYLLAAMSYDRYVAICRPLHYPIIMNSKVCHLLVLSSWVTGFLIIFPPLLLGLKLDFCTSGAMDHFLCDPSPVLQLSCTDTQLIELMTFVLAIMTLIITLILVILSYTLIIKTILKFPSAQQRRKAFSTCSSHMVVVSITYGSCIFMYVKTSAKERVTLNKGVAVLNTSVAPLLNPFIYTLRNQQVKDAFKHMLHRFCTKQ
The settings on record: stereoisomer not certain. In short, it runs like this:
as §1
`CC(C=O)Cc1ccc2c(c1)OCO2` (stereo unspecified): the “odorant receptor agonist call” value was “inactive”.

For the compound `CCCCC(Br)C(=O)O` (stereo unspecified), the “odorant receptor agonist call” value was “inactive”.

Regarding `Oc1ccccc1Br`, the “odorant receptor agonist call” value was “inactive”.

Consider `C=CCOC(=O)Cc1ccccc1`, for which the “odorant receptor agonist call” value was “inactive”.

Take `CCCCCCC(Br)C(=O)O` (stereo unspecified): the “odorant receptor agonist call” value is “inactive”.

For the compound `C=C(C)C1CC=C(C=O)CC1` (stereo unspecified), the “odorant receptor agonist call” value was “inactive”.

Regarding `O=CC=Cc1ccccc1`, the “odorant receptor agonist call” value was “inactive”.

Turning to `Cc1ccc(OC(=O)Cc2ccccc2)cc1`, the “odorant receptor agonist call” value was “inactive”.

For `OCc1ccc2c(c1)OCO2`, the “odorant receptor agonist call” value is “inactive”.

As to `O=Cc1ccccc1`, the “odorant receptor agonist call” value was “inactive”.

As for `O=c1cc(O)c2ccccc2o1`, the “odorant receptor agonist call” value is “inactive”.

Take `CSSC`: the “odorant receptor agonist call” value is “inactive”.

With `COc1ccc(C=O)cc1`, the “odorant receptor agonist call” value was “inactive”.

Regarding `O=Cc1ccc2c(c1)OCO2`, the “odorant receptor agonist call” value was “inactive”.

The target of a further experiment is T3, UniProt Q8VG77.
T3 sequence (whole entry): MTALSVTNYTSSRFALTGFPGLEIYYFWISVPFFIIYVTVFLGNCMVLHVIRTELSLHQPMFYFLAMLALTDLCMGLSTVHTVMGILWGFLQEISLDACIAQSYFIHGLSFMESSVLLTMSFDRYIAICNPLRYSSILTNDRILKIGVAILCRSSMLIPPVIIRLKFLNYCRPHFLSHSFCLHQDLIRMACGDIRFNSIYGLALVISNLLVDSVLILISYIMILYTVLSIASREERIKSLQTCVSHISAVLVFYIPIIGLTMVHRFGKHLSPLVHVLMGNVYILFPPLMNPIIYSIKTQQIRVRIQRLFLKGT
The note with it: stereoisomer not certain. In short, it runs like this:
as §1
Regarding `C=CCOC(=O)Cc1ccccc1`, the “odorant receptor agonist call” value was “inactive”.

With `C=CCc1ccccc1`, the “odorant receptor agonist call” value was “inactive”.

As for `O=c1cc(O)c2ccccc2o1`, the “odorant receptor agonist call” value is “inactive”.

With `CCC1CCC(=O)O1` (stereo unspecified), the “odorant receptor agonist call” value is “inactive”.

A further experiment deals with T4, UniProt Q8VG96.
T4 sequence (whole entry): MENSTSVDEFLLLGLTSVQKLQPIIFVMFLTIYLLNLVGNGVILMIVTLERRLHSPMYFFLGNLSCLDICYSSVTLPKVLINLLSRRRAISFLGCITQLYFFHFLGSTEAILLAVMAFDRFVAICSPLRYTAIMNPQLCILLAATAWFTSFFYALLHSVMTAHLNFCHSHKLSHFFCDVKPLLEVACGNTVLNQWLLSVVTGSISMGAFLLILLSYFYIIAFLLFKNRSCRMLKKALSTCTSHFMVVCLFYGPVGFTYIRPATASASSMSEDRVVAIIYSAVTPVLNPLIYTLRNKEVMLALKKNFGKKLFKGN
The note with it: stereoisomer not certain. Summed up:
as §1
For `C=CCOC(=O)Cc1ccccc1`, the “odorant receptor agonist call” value is “inactive”.

As to `C=CCc1ccccc1`, the “odorant receptor agonist call” value was “inactive”.

Take `O=c1cc(O)c2ccccc2o1`: the “odorant receptor agonist call” value is “inactive”.

Regarding `CCC1CCC(=O)O1` (stereo unspecified), the “odorant receptor agonist call” value is “inactive”.

The target in another experiment is T5, UniProt Q8VGB9.
T5 sequence (whole entry): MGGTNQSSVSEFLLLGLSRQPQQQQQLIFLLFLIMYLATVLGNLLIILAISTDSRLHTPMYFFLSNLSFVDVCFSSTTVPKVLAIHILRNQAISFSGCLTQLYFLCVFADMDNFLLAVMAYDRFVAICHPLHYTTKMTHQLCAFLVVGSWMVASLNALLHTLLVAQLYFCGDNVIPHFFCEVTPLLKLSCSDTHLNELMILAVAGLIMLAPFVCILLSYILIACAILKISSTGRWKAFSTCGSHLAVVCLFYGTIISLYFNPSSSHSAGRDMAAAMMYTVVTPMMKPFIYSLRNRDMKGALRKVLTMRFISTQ
The settings on record: stereoisomer not certain. Summed up:
as §1
As to `CC(C=O)Cc1ccc2c(c1)OCO2` (stereo unspecified), the “odorant receptor agonist call” value is “inactive”.

Regarding `CCCCC(Br)C(=O)O` (stereo unspecified), the “odorant receptor agonist call” value is “inactive”.

Turning to `Oc1ccccc1Br`, the “odorant receptor agonist call” value is “inactive”.

Regarding `C=CCOC(=O)Cc1ccccc1`, the “odorant receptor agonist call” value was “inactive”.

For `CCCCCCC(Br)C(=O)O` (stereo unspecified), the “odorant receptor agonist call” value is “inactive”.

Take `C=C(C)C1CC=C(C=O)CC1` (stereo unspecified): the “odorant receptor agonist call” value is “active”.

Take `O=CC=Cc1ccccc1`: the “odorant receptor agonist call” value was “inactive”.

On to `Cc1ccc(OC(=O)Cc2ccccc2)cc1`, for which the “odorant receptor agonist call” value was “inactive”.

As to `OCc1ccc2c(c1)OCO2`, the “odorant receptor agonist call” value is “inactive”.

Take `O=Cc1ccccc1`: the “odorant receptor agonist call” value was “inactive”.

In the case of `O=c1cc(O)c2ccccc2o1`, the “odorant receptor agonist call” value was “inactive”.

For the compound `CSSC`, the “odorant receptor agonist call” value was “inactive”.

As to `COc1ccc(C=O)cc1`, the “odorant receptor agonist call” value was “inactive”.

On to `O=Cc1ccc2c(c1)OCO2`, for which the “odorant receptor agonist call” value was “inactive”.

Another experiment deals with T6, UniProt Q8VGC6.
T6 sequence (whole entry): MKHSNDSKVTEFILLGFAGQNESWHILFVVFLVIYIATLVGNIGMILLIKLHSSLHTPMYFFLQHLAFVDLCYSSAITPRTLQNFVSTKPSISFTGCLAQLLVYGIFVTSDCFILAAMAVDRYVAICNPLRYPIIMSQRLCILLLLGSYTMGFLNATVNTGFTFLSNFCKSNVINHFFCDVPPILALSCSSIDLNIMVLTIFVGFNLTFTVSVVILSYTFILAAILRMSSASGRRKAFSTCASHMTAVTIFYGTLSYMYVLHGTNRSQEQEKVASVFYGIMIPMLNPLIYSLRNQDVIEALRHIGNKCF
The settings on record: stereoisomer not certain. In short, it runs like this:
as §1
Regarding `CC(C=O)Cc1ccc2c(c1)OCO2` (stereo unspecified), the “odorant receptor agonist call” value is “active”.

For the compound `CCCCC(Br)C(=O)O` (stereo unspecified), the “odorant receptor agonist call” value was “inactive”.

`Oc1ccccc1Br`: the “odorant receptor agonist call” value is “inactive”.

Regarding `C=CCOC(=O)Cc1ccccc1`, the “odorant receptor agonist call” value was “active”.

On to `CCCCCCC(Br)C(=O)O` (stereo unspecified), for which the “odorant receptor agonist call” value was “inactive”.

For the compound `C=C(C)C1CC=C(C=O)CC1` (stereo unspecified), the “odorant receptor agonist call” value is “inactive”.
